From ChEMBL document CHEMBL1147841, “Synthesis and biological study of 2-amino-4-aryl-5-chloropyrimidine analogues as inhibitors of VEGFR-2 and cyclin dependent kinase 1 (CDK1)” (Bioorg Med Chem Lett, 2007) come the findings set out here.

What is called Cmax is the maximum level reached in the sampled fluid or tissue. By bioavailability is commonly meant the share of a dose that reaches the circulation, judged against a reference dose that is usually intravenous. A low value points to poor availability. A word on the pIC50: it is the negative decadic logarithm of the IC50, by convention in mol/L. A higher pIC50 goes with a low IC50. A word on the AUC: it is the area under the concentration-time curve, a measure of exposure. Low values mean less exposure, high ones more exposure. By half-life is commonly meant the time in which the quantity being followed falls by half. By clearance is commonly meant the rate of elimination divided by the concentration. Low readings indicate a low capacity for elimination, high ones a high capacity for elimination.

Data set [1] is described as follows: Cmax in Sprague-Dawley rat at 2 mg/kg, iv. It counts as ADME, organism-based. The arrangement: dose 2 mg/kg, route intravenous. As to conditions: in vivo. Summed up: (§1)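 Male Sprague-Dawley rats were given single doses orally at 10 mg/kg in 0.5% Methocel and intravenously at 2 mg/kg in 10% Solutol. Plasma concentrations were followed to derive AUC (µM h), Cmax (µM), half-life (h), clearance (mL/min/kg), steady-state volume of distribution (L/kg) and oral bioavailability (%).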

Data set [2] in a line: Bioavailability in Sprague-Dawley rat at 10 mg/kg, po. Type of data set: ADME, organism-based. As to conditions: in vivo. Summed up: as §1
The subject of data set [3] is HeLa. The experiment in a line: Antiproliferative activity against human HeLa cells. It counts as functional, cell-based.
Data set [4] deals with Vascular endothelial growth factor receptor 2 (Homo sapiens, UniProt P35968). As to the kind of experiment: Inhibition of VEGFR2.
Data set [5] in a line: AUC in Sprague-Dawley rat at 10 mg/kg, po. It counts as ADME, organism-based. Further details: dose 10 mg/kg, route oral. The note with it: plasma. Summed up:
as §1

In data set [6] the test system is HCT-116. The experiment in a line: Antiproliferative activity against human HCT116 cells. Type of data set: functional, cell-based.
Data set [7] is described as follows: Volume of distribution at steady state in Sprague-Dawley rat. Type of data set: ADME, organism-based. As to conditions: in vivo, read-out: Vss. Summed up: as §1
The target of data set [8] is Cyclin-dependent kinase 1 (Homo sapiens, UniProt P06493). The experiment in a line: Inhibition of CDK1.
The nature of data set [9]: Cmax in Sprague-Dawley rat at 10 mg/kg, po. Type of data set: ADME, organism-based. As to conditions: in vivo. Further details: dose 10 mg/kg, route oral. Summed up:
as §1

Data set [10] in a line: AUC in Sprague-Dawley rat at 2 mg/kg, iv. Further details: dose 2 mg/kg, route intravenous. It counts as ADME, organism-based. The note with it: plasma. An outline of the steps:
as §1

Data set [11] is described as follows: Half life in Sprague-Dawley rat at 10 mg/kg, po. Type of data set: ADME, organism-based. The arrangement: dose 10 mg/kg, route oral. The note with it: in vivo. Summed up:
as §1

The subject of data set [12] is A-375. The experiment in a line: Antiproliferative activity against human A375 cells. Type of data set: functional, cell-based.
A short description of data set [13]: Clearance in Sprague-Dawley rat. It counts as ADME, organism-based. As to conditions: in vivo. An outline of the steps: as §1
Data set [14] is described as follows: Half life in Sprague-Dawley rat at 2 mg/kg, iv. Type of data set: ADME, organism-based. Further details: dose 2 mg/kg, route intravenous. The note with it: in vivo. An outline of the steps:
as §1

Each structure is given as a SMILES string. pIC50: −log10 of the molar value.

Sequence of Vascular endothelial growth factor receptor 2 (P35968 whole entry): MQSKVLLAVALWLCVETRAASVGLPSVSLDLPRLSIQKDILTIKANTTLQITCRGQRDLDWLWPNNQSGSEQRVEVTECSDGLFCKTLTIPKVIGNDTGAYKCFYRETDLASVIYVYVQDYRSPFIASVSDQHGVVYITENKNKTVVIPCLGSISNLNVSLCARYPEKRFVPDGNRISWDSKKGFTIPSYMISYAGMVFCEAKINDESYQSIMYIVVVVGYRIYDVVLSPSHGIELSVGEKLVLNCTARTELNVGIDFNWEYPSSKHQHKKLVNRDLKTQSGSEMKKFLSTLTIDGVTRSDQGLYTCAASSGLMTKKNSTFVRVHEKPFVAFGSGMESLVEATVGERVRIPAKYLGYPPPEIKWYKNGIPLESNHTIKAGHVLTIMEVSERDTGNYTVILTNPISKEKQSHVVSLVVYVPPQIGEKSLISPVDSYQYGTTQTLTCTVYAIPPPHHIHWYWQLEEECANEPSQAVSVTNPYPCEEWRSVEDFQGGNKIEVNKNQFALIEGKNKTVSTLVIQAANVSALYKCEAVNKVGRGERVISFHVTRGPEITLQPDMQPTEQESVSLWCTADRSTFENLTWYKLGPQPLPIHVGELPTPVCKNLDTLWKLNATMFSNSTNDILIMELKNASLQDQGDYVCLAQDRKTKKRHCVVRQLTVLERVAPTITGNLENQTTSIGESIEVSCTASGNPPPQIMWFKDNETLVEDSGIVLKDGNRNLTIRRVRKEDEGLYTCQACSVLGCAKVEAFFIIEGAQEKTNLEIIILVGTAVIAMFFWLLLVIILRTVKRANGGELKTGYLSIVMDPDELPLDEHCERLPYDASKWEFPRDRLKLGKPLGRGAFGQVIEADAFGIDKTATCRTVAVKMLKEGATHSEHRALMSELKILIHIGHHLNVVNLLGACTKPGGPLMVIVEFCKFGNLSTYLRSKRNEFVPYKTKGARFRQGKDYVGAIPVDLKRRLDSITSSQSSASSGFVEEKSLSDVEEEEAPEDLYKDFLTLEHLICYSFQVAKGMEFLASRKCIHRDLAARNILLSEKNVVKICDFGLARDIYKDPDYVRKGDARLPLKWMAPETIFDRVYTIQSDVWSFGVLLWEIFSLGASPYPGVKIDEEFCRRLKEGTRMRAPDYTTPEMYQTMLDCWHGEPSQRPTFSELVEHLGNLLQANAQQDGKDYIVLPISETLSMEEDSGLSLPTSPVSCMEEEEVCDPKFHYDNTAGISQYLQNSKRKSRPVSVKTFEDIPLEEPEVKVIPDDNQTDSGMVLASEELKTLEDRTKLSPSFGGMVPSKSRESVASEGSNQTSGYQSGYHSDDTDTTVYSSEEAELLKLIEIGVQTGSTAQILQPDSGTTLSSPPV
Sequence of Cyclin-dependent kinase 1 (P06493 whole entry): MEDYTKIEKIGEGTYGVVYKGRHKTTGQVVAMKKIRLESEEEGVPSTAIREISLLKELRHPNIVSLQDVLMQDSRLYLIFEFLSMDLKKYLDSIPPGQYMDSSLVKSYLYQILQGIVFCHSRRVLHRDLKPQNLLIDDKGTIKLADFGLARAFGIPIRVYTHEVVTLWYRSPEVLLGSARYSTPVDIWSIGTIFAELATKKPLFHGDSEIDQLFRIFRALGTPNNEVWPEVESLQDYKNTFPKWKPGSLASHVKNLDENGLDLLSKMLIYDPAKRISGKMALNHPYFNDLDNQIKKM

On to `CC(C)(N)c1ccc(-c2nc(Nc3ccc(CCO)cc3)ncc2Cl)cc1`, for which the highest concentration (Cmax) in data set [1] was determined as 1430 nM; in [9], 1110 nM. Besides, in [2], the bioavailability was 55%. Also, the negative-log IC50 (pIC50) in [3] was 5.53; in data set [4], 7.16; in data set [6], 5.80; in data set [8], 6.16; in [12], 5.86. Besides, the AUC in [5] worked out at 7.65 µM·h; in data set [10], 2.77 µM·h. For the same compound, in [7], the Vd is 10.7 L/kg. In addition, the half-life in [11] was 4.5 h; in data set [14] it was 4.9 h. Besides, the clearance in data set [13] amounted to 34 mL/min/kg.

For the compound `CC(C)(N)c1ccc(-c2nc(Nc3ccc(CCN4CCCC4)cc3)ncc2Cl)cc1`, the pIC50 in data set [3] is 6.47; in data set [4], 7.59; in [6] it was 6.44; in data set [8], 6.09; in data set [12], 6.61.

On to `CC(C)(N)c1ccc(-c2nc(Nc3ccc(CCN4CCOCC4)cc3)ncc2Cl)cc1`, for which the negative logarithm of the IC50 (pIC50) in data set [3] was 5.52; in [4] it was 6.83; in [6], 5.49; in [8] it was 5.56; in data set [12], 5.50.

Regarding `CN(C)CCc1ccc(Nc2ncc(Cl)c(-c3n[nH]c4ccccc34)n2)cc1`, the pIC50 in data set [3] was 5.51; in data set [4] it was 6.50; in data set [6] it was 5.42; in data set [8], 6.11; in data set [12], 5.40.

In the case of `CN1CCN(CCc2ccc(Nc3ncc(Cl)c(-c4c[nH]c5ccccc45)n3)cc2)CC1`, the pIC50 was 5.48 in [3]; 8.15 in [4]; 5.52 in data set [6]; 6.74 in [8]; 5.41 in [12].

As for `Clc1cnc(Nc2ccc(CCN3CCCC3)cc2)nc1-c1ccc2cc[nH]c2c1`, the values for the peak concentration (Cmax) in data set [1] and in [9] were 670 nM and 720 nM, respectively. The compound further yielded a bioavailability in [2] of 70%. Further, the negative-log IC50 (pIC50) in data set [3] was 6.01; in data set [4], 7.80; in data set [6] it was 5.77; in data set [8], 5.81; in data set [12], 5.71. In addition, the area under the curve (AUC) was 5.74 µM·h in data set [5] and 1.63 µM·h in data set [10]. Further, the Vd in data set [7] was 16.3 L/kg. Besides, the values for the half-life in [11] and in data set [14] were 2.6 h and 3.9 h, respectively. Moreover, the clearance in [13] was determined as 51 mL/min/kg.

For the compound `CN(C)CCc1ccc(Nc2ncc(Cl)c(-c3cccs3)n2)cc1`, the pIC50 in data set [3] is 5.91; in [4], 6.80; in data set [6] it was 6.64; in data set [8] it was 6.34; in data set [12], 7.80.

For `CC(C)(N)c1ccc(-c2nc(Nc3cccc(Br)c3)ncc2Cl)cc1`, the pIC50 was 5.47 in [3]; 6.46 in [4]; 5.43 in data set [6]; 5.98 in data set [8]; 5.58 in data set [12].

For `Cc1nc(C)c(-c2nc(Nc3ccc(CCN(C)C)cc3)ncc2Cl)s1`, the pIC50 in data set [3] was 6.37; in data set [4], 6.10; in data set [6], 6.41; in data set [8], 6.36; in [12], 6.40.

As for `CN(C)CCc1ccc(Nc2ncc(Cl)c(-c3c[nH]c4ccccc34)n2)cc1`, the negative logarithm of the IC50 (pIC50) in data set [3] is 7.12; in data set [4], 8.15; in data set [6] it was 7.08; in [8], 7.32; in data set [12] it was 7.30.

On to `CN(C)CCc1ccc(Nc2ncc(Cl)c(-c3ccc4[nH]ccc4c3)n2)cc1`, for which the pIC50 is 6.22 in data set [3]; 6.99 in data set [4]; 6.49 in data set [6]; 6.07 in data set [8]; 7.52 in data set [12].

In the case of `CN(C)CCc1ccc(Nc2ncc(Cl)c(-c3ccc4cc[nH]c4c3)n2)cc1`, the pIC50 in data set [3] was 6.33; in [4], 7.82; in [6] it was 6.35; in data set [8], 5.75; in data set [12], 6.47.

Take `CN(C)CCc1ccc(Nc2ncc(Cl)c(-c3cccc4cc[nH]c34)n2)cc1`: the pIC50 in [3] is 5.89; in data set [4] it was 6.34; in [6], 6.33; in [8], 6.48; in data set [12], 6.11.

As for `CN1CCN(CCc2ccc(Nc3ncc(Cl)c(-c4ccc(C(C)(C)N)cc4)n3)cc2)CC1`, the negative logarithm of the IC50 (pIC50) in data set [3] is 6.09; in [4] it was 7.12; in data set [6], 5.89; in data set [8] it was 5.79; in data set [12] it was 6.06.

Take `CN(C)CCc1ccc(Nc2ncc(Cl)c(-c3cccc4[nH]ccc34)n2)cc1`: the negative-log IC50 (pIC50) is 6.53 in data set [3]; 6.67 in [4]; 7.08 in data set [6]; 6.27 in [8]; 6.68 in data set [12].

Take `CNCCc1ccc(Nc2ncc(Cl)c(-c3ccc(C(C)(C)N)cc3)n2)cc1`: the pIC50 is 6.27 in data set [3]; 7.48 in data set [4]; 6.05 in data set [6]; 5.97 in data set [8]; 6.76 in data set [12].

As to `CN(C)CCc1ccc(Nc2ncc(Cl)c(-c3ccc(C(C)(C)N)cc3)n2)cc1`, the pIC50 in data set [3] is 6.30; in data set [4], 7.72; in [6], 5.77; in data set [8], 5.94; in data set [12], 6.79.

For the compound `CCN1CCN(CCc2ccc(Nc3ncc(Cl)c(-c4ccc5cc[nH]c5c4)n3)cc2)CC1`, the highest concentration (Cmax) is 960 nM in [1] and 590 nM in data set [9]. The compound also returned a bioavailability in data set [2] of 40%. In addition, the negative logarithm of the IC50 (pIC50) in data set [3] is 5.68; in data set [4], 7.43; in [6], 5.61; in data set [8] it was 5.91; in data set [12], 5.59. Moreover, the AUC turned out to be 6.12 µM·h in data set [5] and 3.06 µM·h in data set [10]. Also, the Vd in data set [7] was determined as 10.1 L/kg. The figures for the half-life in data set [11] and in data set [14] were 4.6 h and 5.8 h, respectively. Also, the clearance in data set [13] turned out to be 25 mL/min/kg.
